TRPC6 activator: mouse TRPC6 channel activators, primary screen, cell-based, HEK293, membrane potential dye | AID 2550, 2010 | 0.13% of 310,000 active | Short transient receptor potential channel 6 (Mus musculus), Q61143 | B-score at 10 µM | HEK293-TRPC6 membrane potential dye fluorescence; stronger effect = higher value;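 active = B-score of the integrated fluorescence ratio above library mean plus 3 SD, and starting fluorescence ratio within library mean plus 5 SD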;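 note: higher score means more depolarization so channel activation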
Target sequence (Q61143 whole entry, looked up): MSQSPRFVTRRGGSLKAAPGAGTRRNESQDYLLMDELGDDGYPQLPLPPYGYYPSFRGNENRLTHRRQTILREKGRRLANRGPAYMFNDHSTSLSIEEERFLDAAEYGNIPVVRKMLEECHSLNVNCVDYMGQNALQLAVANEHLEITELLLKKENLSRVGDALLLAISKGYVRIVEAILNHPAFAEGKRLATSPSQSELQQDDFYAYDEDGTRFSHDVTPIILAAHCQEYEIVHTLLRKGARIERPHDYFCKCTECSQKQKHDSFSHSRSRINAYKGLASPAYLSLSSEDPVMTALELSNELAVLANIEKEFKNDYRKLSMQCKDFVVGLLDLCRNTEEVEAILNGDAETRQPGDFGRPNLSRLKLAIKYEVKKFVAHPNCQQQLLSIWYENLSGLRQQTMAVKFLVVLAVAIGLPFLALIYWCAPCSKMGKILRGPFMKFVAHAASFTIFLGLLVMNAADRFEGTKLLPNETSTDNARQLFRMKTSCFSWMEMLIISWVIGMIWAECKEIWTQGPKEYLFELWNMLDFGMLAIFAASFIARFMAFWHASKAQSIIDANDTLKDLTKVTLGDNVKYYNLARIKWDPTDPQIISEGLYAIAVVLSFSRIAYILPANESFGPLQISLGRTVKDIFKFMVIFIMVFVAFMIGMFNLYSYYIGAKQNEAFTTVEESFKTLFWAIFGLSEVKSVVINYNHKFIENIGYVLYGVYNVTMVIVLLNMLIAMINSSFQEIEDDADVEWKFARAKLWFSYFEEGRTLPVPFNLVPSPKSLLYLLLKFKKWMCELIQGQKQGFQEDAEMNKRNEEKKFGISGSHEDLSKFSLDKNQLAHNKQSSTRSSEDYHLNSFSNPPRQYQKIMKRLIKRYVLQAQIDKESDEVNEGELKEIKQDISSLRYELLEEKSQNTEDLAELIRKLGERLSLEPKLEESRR
Yeast superoxide: reduction of superoxide in aged yeast, primary screen, HTS; S. cerevisiae aged cells, superoxide DHE fluorescence; stronger effect = lower value; superoxide response (% of plate mean), % at 10 µM; 0.18% of 330,000 active; AID 2690, 2010;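 active = superoxide response under a set limit, about three screen SD below normal, cut at about 65% in these data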;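 note: yeast aged for seven days with compound at 30 °C before DHE staining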
TRPC4 inh: inhibitors of mouse TRPC4 channel, primary screen, Fluo4 calcium, HEK293 TRPC4beta/mu-opioid cells | DAMGO-evoked Fluo4 calcium flux; stronger effect = lower value | B-score at 10 µM | 0.39% of 300,000 active | Short transient receptor potential channel 4 (Mus musculus), Q9QUQ5;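 active = B-score over 3 SD under the library average, no early fluorescence shift, positive overall ratio signal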
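System: stable TRPC4beta/mu-opioid receptor HEK293 cells; Dosing: single-point compound dosing; Measured by: Fluo4 Ca2+ flux fluorescence; Read-out basis: per-well B score of integrated baseline-normalized Fluo4 ratio.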
TRPC4 potent: positive allosteric modulators of TRPC4, primary screen, cell-based, mouse TRPC4beta, HEK293 mu-opioid, Fluo-4 calcium | Short transient receptor potential channel 4 (Mus musculus), Q9QUQ5 | DAMGO EC20, Fluo-4 Ca2+ flux; stronger effect = higher value | B-score at 10 µM | 0.42% of 310,000 active | AID 2227, 2009;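 active = B-score of calcium response area above 5 SD of library B-scores, with initial fluorescence ratio within 5 SD of library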
TRPC4 act: activators of mouse TRPC4 channel, primary screen, Fluo4 calcium, HEK293 TRPC4beta/mu-opioid cells; Short transient receptor potential channel 4 (Mus musculus), Q9QUQ5; Fluo4 calcium fluorescence; stronger effect = higher value; B-score at 10 µM; 0.49% of 310,000 active;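 active = B-score above 5 SD of library B-scores, and initial fluorescence ratio not above library mean plus 5 SD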;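 note: positive B-score marks a calcium rise read as TRPC4 activation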
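Material: TRPC4beta and mu-opioid receptor HEK293 stable cells | Incubation: 45 min room-temperature Fluo4 loading, 110 s read | Detection: Kinetic Fluo4 calcium fluorescence | Measure: Integrated baseline-normalised fluorescence ratio, converted to per-well B score | Benchmarks: Low control buffer alone, high control maximal DAMGO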
TRPC6 inh: mouse TRPC6 channel inhibitors, primary screen, cell-based, HEK293, membrane potential dye; ACh-evoked depolarization; stronger effect = lower value; B-score at 10 µM; 1.1% of 310,000 active;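 active = B-score under library mean minus 3 SD, initial fluorescence not abnormally high, positive integrated signal ratio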;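 note: B-score derived from integrated fluorescence ratio over the kinetic read; more negative B-score means stronger inhibition of depolarization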
TRPC4 sel inh 2: second selectivity test of TRPC6 inhibitors: effect on mouse TRPC4; inhibition, % at 10 µM; HEK293 TRPC4/MOR, membrane potential dye fluorescence; channel activated by saturating DAMGO dose; shares compounds with TRPC6 inh; 42% of 920 active; AID 2776;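 active = compounds whose fluorescence signal differed from control wells by over 3 SD, either direction, in both duplicate plates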
TRPC4 spec: mouse TRPC4 modulation by TRPC6 hits, confirmation, selectivity assay for TRPC6 inhibitor project, cell-based, HEK293 TRPC4/mu-opioid, membrane potential dye | shares compounds with TRPC6 inh | 61% of 920 active | membrane potential fluorescence | AID 2777, 2010 | activity change, negative = inhibition, % at 10 µM;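 active = rise or fall in signal beyond 3 SD of buffer-only wells in both replicate plates, either sign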;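 note: integrated kinetic ratio of fluorescence range over baseline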
HEK293 MPD ctr 2-1: nonspecific membrane potential effects, parental HEK293, confirmation, counter-screen for TRPC6 inhibitor project, cell-based, second counter screen; signal change vs control, % at 10 µM; AID 2779, 2010; shares compounds with TRPC6 inh; 31% of 920 active; parental HEK293 membrane potential dye fluorescence; maximal acetylcholine challenge after compound addition;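 active = membrane potential signal moving either way by over 3 SD of the maximum-effect control, in both duplicate plates, meaning non-specific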
HEK293 MPD ctr-1: membrane potential modulation in parental HEK293, confirmation, counter-screen for TRPC6 inhibitor project, cell-based; shares compounds with TRPC6 inh; parental HEK293 membrane potential dye fluorescence; membrane potential signal change, % at 10 µM; 60% of 920 active;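 active = membrane potential signal shifting up or down by more than 3 SD of buffer-only wells, on both duplicate plates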
HEK293 MPD ctr-2: parental HEK293 membrane potential modulation, confirmation, counter-screen for TRPC6 modulator project, cell-based; membrane potential dye fluorescence; 51% of 2,400 active; AID 488924, 2010; shares compounds with TRPC6 inh; membrane potential signal change, % at 10 µM;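 active = membrane potential signal moves up or down beyond 5 SD from buffer-only wells, on both duplicate plates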
HEK293 MPD ctr 2-2: second counter-screen for TRPC6 modulators: effect in parental HEK293 cells; shares compounds with TRPC6 inh; membrane potential dye fluorescence; after compound, maximal acetylcholine stimulation; inhibition, % at 10 µM; 14% of 2,400 active; AID 488926;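 active = membrane potential signal drops by more than 5 SD from the mean control signal, in both duplicate plates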
TRPC4 ctr mod: TRPC4 modulation by TRPC6 hit compounds, confirmation, selectivity assay for TRPC6 modulator project, cell-based, HEK293 TRPC4/mu-opioid, membrane potential dye, mouse. shares compounds with TRPC6 inh. membrane potential fluorescence. percent change from control (negative = decrease, positive = increase), % at 10 µM. 69% of 2,400 active;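 active = membrane potential signal moved up or down beyond 5 SD of buffer control wells, in both duplicate plates, actives on both sides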
TRPC4/MOR inh 2: mouse TRPC4 off-target activity of TRPC6 modulators, second screen. shares compounds with TRPC6 inh. HEK293 TRPC4/mu-opioid, membrane potential dye fluorescence; stimulated with maximal-effect DAMGO. inhibition, % at 10 µM. 55% of 2,400 active;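 active = drop in membrane potential signal beyond 5 SD of the control wells in both duplicate plates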;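 note: TRPC4 counter screen for TRPC6 hits run under conditions tuned for TRPC6 not TRPC4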
TRPC6 inh conf: mouse TRPC6 channel inhibitors, confirmation, HEK293 cells, membrane potential dye, duplicate; shares compounds with TRPC6 inh; ACh-evoked depolarization; inhibition, % at 10 µM; 43% of 3,300 active;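 active = fluorescence ratio falls more than 5 SD below the full-stimulation control mean, in both duplicate runs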;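 note: integrated fluorescence ratio of peak minus minimum over baseline after agonist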
TRPC6 act confirm: mouse TRPC6 channel activators, confirmation, HEK293 cells, membrane potential dye, duplicate; shares compounds with TRPC6 inh; HEK293-TRPC6 membrane potential dye fluorescence, FDSS; activation, % at 10 µM; 11% of 2,800 active; AID 488961, 2010;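 active = ratio signal rise beyond 5 SD above unstimulated control wells' mean, seen in both duplicate runs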
Large screens that a line does not name were inactive (follow-up assays come after a bar, where shown); ! = a repeat was not active. Shown are actives, neighbours in structure and some others; about 2.3% of the full set was active somewhere.

OCCNc1nc(Nc2ccc(O)cc2)nc2ccccc12	none
CCCCc1ccc(/C(C)=N/Nc2cc(N3CCOCC3)nc(C)n2)cc1	TRPC6 inh -5.23 | HEK293 MPD ctr-2 inactive | HEK293 MPD ctr 2-2 inactive | TRPC4 ctr mod inactive | TRPC4/MOR inh 2 inactive | TRPC6 inh conf inactive | TRPC6 act confirm inactive
CCOC(=O)C(C)N1C(=O)S/C(=C\c2ccc(-c3ccccc3C(=O)O)o2)C1=O (stereo not given)	none
COc1ccc(CCNC(=O)c2cc3c(=O)n4ccccc4nc3n(Cc3ccco3)c2=N)cc1OC	none
CCN(CC)S(=O)(=O)c1ccc(N2Cc3ccccc3C2=N)cc1	none
CCN1CCN(CCOc2ccc(Br)cc2C)CC1	none
CCN(CC(=O)Nc1cc(Cl)ccc1C)C(=O)CCS(=O)(=O)c1ccc(C)cc1	TRPC6 inh -5.5 | HEK293 MPD ctr-2 inactive | HEK293 MPD ctr 2-2 inactive | TRPC4 ctr mod 13% | TRPC4/MOR inh 2 inactive | TRPC6 inh conf inactive | TRPC6 act confirm inactive
CCN(CC)c1nc(-c2ccc(C(=O)NN)cc2)nc(-c2ccc(C(=O)NN)cc2)n1	none
CCn1cc(C(=O)OCc2ccc(F)cc2)c(=O)c2ccc(C)nc21	TRPC6 inh -10 | HEK293 MPD ctr-2 -340.0% | HEK293 MPD ctr 2-2 83.5% | TRPC4 ctr mod -52.5% | TRPC4/MOR inh 2 65.0% | TRPC6 inh conf 63.5% | TRPC6 act confirm inactive
CC(NC(=O)c1cc(-c2ccncc2)nc2ccc(Br)cc12)C1CCCO1 (stereo not given)	none
COc1ccccc1Nc1nc(N)nc(CN2CCC(Cc3ccccc3)CC2)n1	TRPC6 inh -6.5 | HEK293 MPD ctr-2 100% | HEK293 MPD ctr 2-2 inactive | TRPC4 ctr mod inactive | TRPC4/MOR inh 2 84% | TRPC6 inh conf 47%
Cc1sc2cc3c(c(C(=O)c4ccccc4)[n+]2c1C)-c1cccc2cccc-3c12	TRPC4 inh -6, TRPC6 inh -8.6 | TRPC4 sel inh 2 inactive | TRPC4 spec -28% | HEK293 MPD ctr 2-1 inactive | HEK293 MPD ctr-1 -502% | TRPC6 inh conf inactive | TRPC6 act confirm inactive
CCN(CC)CCNC1=NCCn2c1cc1cc(OC)ccc12	TRPC6 inh -6.7 | HEK293 MPD ctr-2 -146% | HEK293 MPD ctr 2-2 inactive | TRPC4 ctr mod -28% | TRPC4/MOR inh 2 44% | TRPC6 inh conf inactive | TRPC6 act confirm inactive
COCCNc1nc2nonc2nc1NC(C)c1ccccc1Cl (stereo not given)	none
Nc1c2ccccc2nc2ccccc12	TRPC6 inh -10 | TRPC4 sel inh 2 43% | TRPC4 spec -37% | HEK293 MPD ctr 2-1 32% | HEK293 MPD ctr-1 -420% | TRPC6 inh conf 66%! | TRPC6 act confirm inactive
COCCNC(=O)c1ccc(N(C)S(=O)(=O)c2ccc(OC)c(OC)c2)cc1	none
c1ccc(-c2c[nH]c3[n+]2CCCCC3)cc1	none
CCCNS(=O)(=O)c1cc(Br)cc2c1N(C(=O)CC)CC2	none
Cc1ccc(S(=O)(=O)n2ccc3c2CCCC3=O)cc1	TRPC6 inh -5.1 | HEK293 MPD ctr-2 334% | HEK293 MPD ctr 2-2 166% | TRPC4 ctr mod 76% | TRPC4/MOR inh 2 48% | TRPC6 inh conf 88%
O=C(Nc1ccncc1)c1ccc(N2CCCC2=O)cc1	TRPC6 inh -7.1 | HEK293 MPD ctr-2 -238% | HEK293 MPD ctr 2-2 inactive | TRPC4 ctr mod -42% | TRPC4/MOR inh 2 34% | TRPC6 inh conf inactive | TRPC6 act confirm inactive
O=C(C1CCC1)N1CCN(c2cccc(C(F)(F)F)c2)CC1	none
Cc1cccn2cc(-c3c[nH]c4ccccc34)nc12	TRPC4 inh -6, TRPC6 inh -6.7 | HEK293 MPD ctr-2 -113% | HEK293 MPD ctr 2-2 inactive | TRPC4 ctr mod -28% | TRPC4/MOR inh 2 70% | TRPC6 inh conf 68% | TRPC6 act confirm inactive
C=CCOC(=O)C1=C(C)N(C)C(=O)NC1c1cc2c(cc1Br)OCO2 (stereo not given)	TRPC6 inh -5.4 | HEK293 MPD ctr-2 inactive | HEK293 MPD ctr 2-2 inactive | TRPC4 ctr mod inactive | TRPC4/MOR inh 2 inactive | TRPC6 inh conf inactive | TRPC6 act confirm inactive
Cc1csc2cc(-c3cccc([N+](=O)[O-])c3)c(-c3cccc([N+](=O)[O-])c3)c[n+]12	TRPC6 inh -6.06 | HEK293 MPD ctr-2 -309.5% | HEK293 MPD ctr 2-2 66.0% | TRPC4 ctr mod -51.5% | TRPC4/MOR inh 2 55.0% | TRPC6 inh conf 69.0% | TRPC6 act confirm inactive
CCC[N+]1(CC#CC(O)(c2ccccc2)C2CCCCC2)CCCCC1 (stereo not given)	none
